In ChEMBL document CHEMBL3259540, “Design, synthesis and molecular docking studies of novel N-benzenesulfonyl-1,2,3,4-tetrahydroisoquinoline-based triazoles with potential anticancer activity” (Eur J Med Chem, 2014):
pIC50: −log10 of the molar value.

Tests used:
[1] = Cytotoxicity against human HuCCa1 cells after 48 hrs by MTT assay; type: functional, cell-based; conditions: HuCC-A1, 48 h
Method in brief: (§1)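 Adherent cells seeded at 10,000–20,000 per well and held 24 h at 37 °C in 5% CO2. Serial dilutions of compound were then added, with etoposide and/or doxorubicin as positive controls and DMSO as negative control. After 48 h of continuous exposure, survival was read by MTT. IC50 was the concentration giving 50% growth inhibition relative to the DMSO control.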

HepG2 [2] = assay: Cytotoxicity against human HepG2 cells after 48 hrs by MTT assay; type: functional, cell-based; conditions: HepG2, 48 h; method in brief: as §1
A549 = assay: Cytotoxicity against human A549 cells after 48 hrs by MTT assay; type: functional, cell-based; conditions: A549, 48 h; method in brief: as §1
Vero = assay: Cytotoxicity against african green monkey Vero cells after 4 days by GFP detection method; type: cell-based; conditions: Chlorocebus sabaeus, 96 h
Method in brief: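 Cells at 3.3 × 10^4 cells/mL were added to compounds prediluted in 0.5% DMSO. Plates were incubated 4 days at 37 °C in 5% CO2, and GFP fluorescence was read from the plate bottom.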

[3] = Cytotoxicity against human MOLT3 cells after 48 hrs by XTT assay; conditions: MOLT-3, 48 h
HepG2 [4] = assay: Ratio of etoposide IC50 to compound IC50 for human HepG2 cells after 48 hrs by MTT assay; type: functional
HepG2 [5] = assay: Ratio of doxorubicin IC50 to compound IC50 for human HepG2 cells after 48 hrs by MTT assay; type: functional

Compound | pIC50 [1] | IC50 (HepG2 [2]) [µg/mL] | IC50 (A549) [µg/mL] | IC50 (Vero) [µg/mL] | IC50 [3] [µg/mL] | IC50 [1] [µg/mL] | pIC50 (HepG2 [2]) | pIC50 (A549) | pIC50 [3] | pIC50 (Vero) | Ratio IC50 (HepG2 [4]) | Ratio IC50 (HepG2 [5])
O=S(=O)(c1ccc(-n2cc(CO)nn2)cc1)N1CCc2ccccc2C1 | 4.29 | > 50 | > 50 | > 50 | > 50 | – | – | – | – | – | – | –
O=S(=O)(c1ccc(-n2cc(COc3ccccc3)nn2)cc1)N1CCc2ccccc2C1 | – | – | > 50 | > 50 | > 50 | > 50 | 5.19 | – | – | – | – | –
O=S(=O)(c1ccc(-n2cc(COc3ccc4ccccc4c3)nn2)cc1)N1CCc2ccccc2C1 | – | – | > 50 | > 50 | > 50 | > 50 | 4.22 | – | – | – | – | –
Cc1ccccc1OCc1cn(-c2ccc(S(=O)(=O)N3CCc4ccccc4C3)cc2)nn1 | – | > 50 | – | > 50 | > 50 | > 50 | – | 4.18 | – | – | – | –
Cc1ccc(OCc2cn(-c3ccc(S(=O)(=O)N4CCc5ccccc5C4)cc3)nn2)cc1 | – | > 50 | > 50 | > 50 | > 50 | > 50 | – | – | – | – | – | –
CC(=O)c1ccccc1OCc1cn(-c2ccc(S(=O)(=O)N3CCc4ccccc4C3)cc2)nn1 | 4.52 | – | – | > 50 | – | – | 4.72 | 4.83 | 4.66 | – | – | –
COC(=O)c1ccccc1OCc1cn(-c2ccc(S(=O)(=O)N3CCc4ccccc4C3)cc2)nn1 | 6.20 | – | – | – | – | – | 4.91 | 6.24 | 4.73 | 5.30 | – | –
O=Cc1ccc(OCc2cn(-c3ccc(S(=O)(=O)N4CCc5ccccc5C4)cc3)nn2)cc1 | – | – | – | > 50 | > 50 | > 50 | 5.28 | 4.23 | – | – | – | –
O=c1cc(OCc2cn(-c3ccc(S(=O)(=O)N4CCc5ccccc5C4)cc3)nn2)c2ccccc2o1 | 4.61 | > 50 | – | – | – | – | – | 4.60 | 4.09 | 4.54 | – | –
COc1cc2c(cc1OC)CN(S(=O)(=O)c1ccc(-n3cc(CO)nn3)cc1)CC2 | 4.14 | – | – | > 50 | > 50 | – | 4.50 | 4.39 | – | – | – | –
COc1cc2c(cc1OC)CN(S(=O)(=O)c1ccc(-n3cc(COc4ccccc4)nn3)cc1)CC2 | – | – | > 50 | > 50 | > 50 | > 50 | 5.59 | – | – | – | – | –
COc1cc2c(cc1OC)CN(S(=O)(=O)c1ccc(-n3cc(COc4ccc5ccccc5c4)nn3)cc1)CC2 | – | – | > 50 | > 50 | – | > 50 | 5.90 | – | 4.44 | – | – | –
COc1cc2c(cc1OC)CN(S(=O)(=O)c1ccc(-n3cc(COc4ccccc4C)nn3)cc1)CC2 | 4.40 | – | – | > 50 | > 50 | – | 5.83 | 4.57 | – | – | – | –
COc1cc2c(cc1OC)CN(S(=O)(=O)c1ccc(-n3cc(COc4ccc(C)cc4)nn3)cc1)CC2 | – | – | > 50 | > 50 | > 50 | > 50 | 6.25 | – | – | – | 53.9 | 1.4
COc1cc2c(cc1OC)CN(S(=O)(=O)c1ccc(-n3cc(COc4ccccc4C(C)=O)nn3)cc1)CC2 | – | > 50 | > 50 | – | > 50 | > 50 | – | – | – | 4.43 | – | –
COC(=O)c1ccccc1OCc1cn(-c2ccc(S(=O)(=O)N3CCc4cc(OC)c(OC)cc4C3)cc2)nn1 | 5.32 | – | – | – | – | – | 5.47 | 5.07 | 4.93 | 5.55 | – | –
COc1cc2c(cc1OC)CN(S(=O)(=O)c1ccc(-n3cc(COc4ccc(C=O)cc4)nn3)cc1)CC2 | 4.51 | – | – | > 50 | – | – | 4.90 | 4.50 | 4.47 | – | – | –
COc1cc2c(cc1OC)CN(S(=O)(=O)c1ccc(-n3cc(COc4ccc([N+](=O)[O-])cc4)nn3)cc1)CC2 | – | > 50 | > 50 | > 50 | > 50 | > 50 | – | – | – | – | – | –
COc1cc2c(cc1OC)CN(S(=O)(=O)c1ccc(-n3cc(COc4cc(C=O)ccc4OC)nn3)cc1)CC2 | 4.12 | – | – | > 50 | – | – | 4.38 | 4.50 | 5.24 | – | – | –
COc1cc2c(cc1OC)CN(S(=O)(=O)c1ccc(-n3cc(COc4ccc(C=O)cc4OC)nn3)cc1)CC2 | 4.40 | > 50 | > 50 | > 50 | – | – | – | – | 5.26 | – | – | –
COc1cccc2c1C(=O)c1c(O)c3c(c(O)c1C2=O)C[C@@](O)(C(=O)CO)C[C@@H]3O[C@H]1C[C@H](N)[C@H](O)[C@H](C)O1 [DOXORUBICIN] | 6.08 | – | – | – | – | – | – | – | – | – | – | –
Cc1c2ccncc2c(C)c2c1[nH]c1ccccc12 [ELLIPTECINE] | – | – | – | – | – | – | – | – | – | 5.71 | – | –
COc1cc([C@@H]2c3cc4c(cc3[C@@H](O[C@@H]3O[C@@H]5CO[C@@H](C)O[C@H]5[C@H](O)[C@H]3O)[C@H]3COC(=O)[C@H]23)OCO4)cc(OC)c1O [ETOPOSIDE] | – | – | – | – | – | – | – | – | 7.29 | – | – | –
